Activity calls are given as the source filed them. The rule behind the calls is not given here.
How the values were obtained:
MCF7 [1] = assay: Repression of cyclinD1 level in MCF7 cells at 7.5 uM relative to control; format: functional, Homo sapiens
Summary of the method: (§1)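 MCF-7 cells exposed for 72 h in 5% FBS-supplemented medium over 2.5-7.5 µM. Lysates were run on 10% SDS-PAGE and immunoblotted for cyclin D1 with ECL detection. Band intensity was quantified by densitometry, normalized to β-actin and expressed relative to DMSO control (100%).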

MCF7 [2] = assay: Repression of cyclinD1 level in MCF7 cells after 72 hrs; format: functional, cell-based; details: Homo sapiens, MCF7, 72 h; summary of the method: as §1
MCF7 [3] = assay: Repression of cyclinD1 level in MCF7 cells at 5 uM relative to control; format: functional, Homo sapiens; summary of the method: as §1
MCF7 [4] = assay: Repression of cyclinD1 level in MCF7 cells at 2.5 uM relative to control; format: functional, Homo sapiens; summary of the method: as §1
MCF7 [5] = assay: Antiproliferative activity against MCF7 cells by MTT assay; format: functional, cell-based; details: Homo sapiens
Summary of the method: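 MCF-7 cells seeded in DMEM/Ham's F-12 with 10% FBS for 24 h, then exposed to test agents in DMSO (final 0.1%) in 5% FBS medium. Vehicle controls got matching DMSO. Medium replaced with 0.5 mM MTT in 10% FBS RPMI 1640 for 2 h at 37 °C, and reduced dye solubilized in DMSO. Six replicates.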

MCF7 [6] = assay: Repression of cyclinD1 level in MCF7 cells at 10 uM; format: functional, cell-based; details: Homo sapiens

| Structure (SMILES) | Activity (MCF7 [1]) [%] | IC50 (MCF7 [2]) [µM] | Activity (MCF7 [3]) [%] | Activity (MCF7 [4]) [%] | IC50 (MCF7 [5]) [µM] | Activity (MCF7 [6]) |
| --- | --- | --- | --- | --- | --- | --- |
| C=CCOc1c(C)c(C)c2c(c1C)CCC(C)(COc1ccc(/C=C3\SC(=O)NC3=O)cc1OC)O2 (stereo not given) | 1 | 2.5 | 5 | 34 | – | – |
| CC(C)=CCOc1c(C)c(C)c2c(c1C)CCC(C)(COc1ccc(/C=C3\SC(=O)NC3=O)cc1)O2 (stereo not given) | 5 | – | 21 | 76 | – | – |
| CCCCOc1c(C)c(C)c2c(c1C)CCC(C)(COc1ccc(/C=C3\SC(=O)NC3=O)cc1C(F)(F)F)O2 (stereo not given) | – | 6 | – | – | – | – |
| C=CCOc1c(C)c(C)c2c(c1C)CC[C@@](C)(COc1ccc(/C=C3\SC(=O)NC3=O)cc1OC)O2 | – | – | – | – | 5 | – |
| C=CCOc1c(C)c(C)c2c(c1C)CCC(C)(COc1ccc(/C=C3\SC(=O)NC3=O)cc1OCC)O2 (stereo not given) | 75 | – | 87 | 107 | – | – |
| CC(C)=CCOc1c(C)c(C)c2c(c1C)CCC(C)(COc1ccc(/C=C3\SC(=O)NC3=O)cc1-c1ccc(F)cc1)O2 (stereo not given) | 85 | – | 92 | 87 | – | – |
| CC(C)=CCOc1c(C)c(C)c2c(c1C)CCC(C)(COc1ccc(/C=C3\SC(=O)NC3=O)cc1C)O2 (stereo not given) | 27 | – | 56 | 89 | – | – |
| C=CCOc1c(C)c(C)c2c(c1C)CCC(C)(COc1ccc(/C=C3\SC(=O)NC3=O)cc1Br)O2 (stereo not given) | 105 | – | 98 | 102 | – | – |
| Cc1c(C)c2c(c(C)c1OC/C=C/c1ccccc1)CCC(C)(COc1ccc(/C=C3\SC(=O)NC3=O)cc1)O2 (stereo not given) | 43 | – | 65 | 92 | – | – |
| CC(C)=CCOc1c(C)c(C)c2c(c1C)CCC(C)(COc1ccc(/C=C3\SC(=O)NC3=O)cc1F)O2 (stereo not given) | 64 | – | 87 | 95 | – | – |
| C=CCOc1c(C)c(C)c2c(c1C)CC[C@](C)(COc1ccc(/C=C3\SC(=O)NC3=O)cc1OC)O2 | – | – | – | – | – | Active |
| C=CCOc1c(C)c(C)c2c(c1C)CCC(C)(COc1cccc(/C=C3\SC(=O)NC3=O)c1)O2 (stereo not given) | 75 | – | 92 | 84 | – | – |
| CCOc1cc(/C=C2\SC(=O)NC2=O)ccc1OCC1(C)CCc2c(C)c(OCC=C(C)C)c(C)c(C)c2O1 (stereo not given) | 54 | – | 84 | 107 | – | – |
| C=CCOc1c(C)c(C)c2c(c1C)CCC(C)(COc1ccc(/C=C3\SC(=O)NC3=O)cc1C)O2 (stereo not given) | 8 | – | 24 | 84 | – | – |
| Cc1c(C)c2c(c(C)c1OC(=O)CCC(=O)O)CCC(C)(COc1ccc(/C=C3\SC(=O)NC3=O)cc1)O2 (stereo not given) | 76 | – | 98 | 115 | – | – |
| Cc1c(C)c2c(c(C)c1O)CCC(C)(COc1ccc(/C=C3\SC(=O)NC3=O)cc1)O2 (stereo not given) | – | – | – | – | 55 | – |
| CC(C)=CCOc1c(C)c(C)c2c(c1C)CCC(C)(COc1ccc(/C=C3\SC(=O)NC3=O)cc1Br)O2 (stereo not given) | 53 | – | 84 | 96 | – | – |
| CCCCOc1c(C)c(C)c2c(c1C)CCC(C)(COc1ccc(CC3SC(=O)NC3=O)cc1C(F)(F)F)O2 (stereo not given) | – | 9 | – | – | – | – |
| C=CCOc1c(C)c(C)c2c(c1C)CCC(C)(COc1ccc(/C=C3\SC(=O)NC3=O)cc1)O2 (stereo not given) | 2 | > 5 | 42 | 45 | – | – |
| COc1cc(/C=C2\SC(=O)NC2=O)ccc1OCC1(C)CCc2c(C)c(OCC=C(C)C)c(C)c(C)c2O1 (stereo not given) | 54 | – | 78 | 95 | – | – |
| Cc1c(C)c2c(c(C)c1OCc1ccccc1)CCC(C)(COc1ccc(/C=C3\SC(=O)NC3=O)cc1)O2 (stereo not given) | 12 | – | 42 | 85 | – | – |

Source: ChEMBL document CHEMBL1137411, “Development of small-molecule cyclin D1-ablative agents” (J Med Chem, 2006)
